The subject of series [1] is Rattus norvegicus. The series can be described thus: Increase in liver weight in Wistar rat at 401 umol/kg/day administered through diet for 4 days. Type of series: ADME, organism-based. The conditions noted are these: in vivo, po, 96 h. In short, it runs like this: (§1)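 Male Wistar rats (170-190 g initial), groups of six, dosed via diet ad libitum for 4 or 10 days, daily dose from food consumption. Liver wet weight measured, expressed as g/100 g final body weight, compared with untreated controls run simultaneously.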

Series [2] deals with Rattus norvegicus. In words: Hypolipidemic activity in Wistar rat assessed as reduction in plasma cholesterol level at 430 umol/kg/day administered through diet for 4 days. The series is classed as functional. The conditions noted are these: 96 h. An outline of the steps:
(§2)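 Young male Wistar rats, 170-190 g initial weight, groups of six, given compound mixed thoroughly into Purina Lab Chow ad libitum for 4 or 10 days as stated. Daily dose calculated from food consumption and body weight. Bled by cardiac puncture at end of treatment; plasma cholesterol measured by automated procedure. Expressed as percent reduction versus simultaneous untreated control group; Student's t test.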

In series [3] the test system is Rattus norvegicus. In words: Hypolipidemic activity in Wistar rat assessed as reduction in plasma triglyceride level at 401 umol/kg/day administered through diet for 4 days. The series is classed as functional. The conditions noted are these: 96 h. In short, it runs like this:
(§3)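 Young male Wistar rats (initial weight 170-190 g), groups of six, fed compound mixed into Purina Lab Chow ad libitum for 4 or 10 days; daily dose calculated from food consumption and body weight. Bled by cardiac puncture; plasma cholesterol and triglycerides by automated procedures; percent reduction versus simultaneous untreated controls, Student's t test.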

The subject of series [4] is Rattus norvegicus. The series can be described thus: Hypolipidemic activity in Wistar rat assessed as reduction in plasma triglyceride level at 430 umol/kg/day administered through diet for 4 days. Type of series: functional. To be noted: 96 h. An outline of the steps:
as §3

In series [5] the test system is Rattus norvegicus. The series can be described thus: Hypolipidemic activity in Wistar rat assessed as reduction in plasma cholesterol level at 401 umol/kg/day administered through diet for 4 days. Type of series: functional. The conditions noted are these: 96 h. An outline of the steps: (§4)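 Young male Wistar rats, 170-190 g at start, in groups of six, given compound mixed into Purina Lab Chow ad libitum for 4 or 10 days as stated. Daily dose was calculated from food consumption and body weight. Plasma was taken by cardiac puncture at the end and cholesterol measured by automated procedure. Results are % reduction versus a concurrent untreated control group, with Student's t test.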

The test system of series [6] is Rattus norvegicus. In words: Increase in liver weight in Wistar rat at 430 umol/kg/day administered through diet for 4 days. The series is classed as ADME, organism-based. To be noted: in vivo, po, 96 h. In short, it runs like this: as §1
Series [7] relates to Rattus norvegicus. In words: Hypolipidemic activity in Wistar rat assessed as reduction in plasma triglyceride level at 439 umol/kg/day administered through diet for 10 days. The series is classed as functional. The conditions noted are these: 240 h. In short, it runs like this:
as §3

The subject of series [8] is Rattus norvegicus. The series can be described thus: Hypolipidemic activity in Wistar rat assessed as reduction in plasma cholesterol level at 439 umol/kg/day administered through diet for 10 days. Type of series: functional. The conditions noted are these: 240 h. In short, it runs like this: as §2
Series [9] concerns Rattus norvegicus. In words: Increase in liver weight in Wistar rat at 439 umol/kg/day administered through diet for 10 days. Type of series: ADME, organism-based. To be noted: in vivo, po, 240 h. In short, it runs like this:
as §1

Series [10] deals with Rattus norvegicus. The series can be described thus: Increase in liver weight in Wistar rat at 418 umol/kg/day administered through diet for 4 days. Type of series: ADME, organism-based. The conditions noted are these: in vivo, po, 96 h. In short, it runs like this: as §1
Series [11] deals with Rattus norvegicus. In words: Hypolipidemic activity in Wistar rat assessed as reduction in plasma triglyceride level at 418 umol/kg/day administered through diet for 4 days. The series is classed as functional. To be noted: 96 h. An outline of the steps: as §3
Series [12] has as its system Rattus norvegicus. The series can be described thus: Hypolipidemic activity in Wistar rat assessed as reduction in plasma cholesterol level at 418 umol/kg/day administered through diet for 4 days. Type of series: functional. To be noted: 96 h. In short, it runs like this:
as §2

Series [13] deals with Rattus norvegicus. In words: Hypolipidemic activity in Wistar rat assessed as reduction in plasma cholesterol level at 606 umol/kg/day administered through diet for 10 days. Type of series: functional. The conditions noted are these: 240 h. An outline of the steps: as §3
Series [14] deals with Rattus norvegicus. In words: Hypolipidemic activity in Wistar rat assessed as reduction in plasma triglyceride level at 606 umol/kg/day administered through diet for 10 days. Type of series: functional. The conditions noted are these: 240 h.
Series [15] relates to Rattus norvegicus. In words: Increase in liver weight in Wistar rat at 606 umol/kg/day administered through diet for 10 days. The series is classed as ADME, organism-based. The conditions noted are these: in vivo, po, 240 h.
For series [16], the system named is Rattus norvegicus. The series can be described thus: Hypolipidemic activity in Wistar rat assessed as reduction in plasma triglyceride level at 491 umol/kg/day administered through diet for 4 days. The series is classed as functional. The conditions noted are these: 96 h.
The subject of series [17] is Rattus norvegicus. In words: Increase in liver weight in Wistar rat at 491 umol/kg/day administered through diet for 4 days. The series is classed as ADME, organism-based. The conditions noted are these: in vivo, po, 96 h.
The subject of series [18] is Rattus norvegicus. The series can be described thus: Hypolipidemic activity in Wistar rat assessed as reduction in plasma cholesterol level at 491 umol/kg/day administered through diet for 4 days. Type of series: functional. To be noted: 96 h. An outline of the steps:
as §2

The test system of series [19] is Rattus norvegicus. The series can be described thus: Hypolipidemic activity in Wistar rat assessed as reduction in plasma triglyceride level at 419 umol/kg/day administered through diet for 10 days. The series is classed as functional. To be noted: 240 h. In short, it runs like this:
as §3

The test system of series [20] is Rattus norvegicus. In words: Increase in cholesterol level in Wistar rat liver at 419 umol/kg/day administered through diet for 10 days. Type of series: ADME, organism-based. To be noted: in vivo, po, 240 h. In short, it runs like this:
(§5)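 Male Wistar rats (170-190 g), six per group, given compound by admixture to lab chow ad libitum for 4 or 10 days, dose derived from food intake. Liver cholesterol determined by automated procedure, expressed as mg/g wet tissue, compared with an untreated control group by Student's t test.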

The test system of series [21] is Rattus norvegicus. The series can be described thus: Hypolipidemic activity in Wistar rat assessed as reduction in plasma cholesterol level at 419 umol/kg/day administered through diet for 10 days. The series is classed as functional. To be noted: 240 h. An outline of the steps:
as §2

The subject of series [22] is Rattus norvegicus. In words: Increase in liver weight in Wistar rat at 419 umol/kg/day administered through diet for 10 days. Type of series: ADME, organism-based. To be noted: in vivo, po, 240 h. An outline of the steps: as §1
Series [23] concerns Rattus norvegicus. In words: Increase in cholesterol level in Wistar rat liver at 430 umol/kg/day administered through diet for 4 days. Type of series: ADME, organism-based. The conditions noted are these: in vivo, po, 96 h. An outline of the steps:
as §5

The subject of series [24] is Rattus norvegicus. The series can be described thus: Hypolipidemic activity in Wistar rat assessed as reduction in plasma triglyceride level at 482 umol/kg/day administered through diet for 4 days. The conditions noted are these: 96 h. The series is classed as functional. In short, it runs like this: as §3
In series [25] the test system is Rattus norvegicus. The series can be described thus: Hypolipidemic activity in Wistar rat assessed as reduction in plasma cholesterol level at 482 umol/kg/day administered through diet for 4 days. The series is classed as functional. The conditions noted are these: 96 h. An outline of the steps: as §2
Series [26] deals with Rattus norvegicus. In words: Increase in liver weight in Wistar rat at 482 umol/kg/day administered through diet for 4 days. Type of series: ADME, organism-based. The conditions noted are these: in vivo, po, 96 h. An outline of the steps:
as §1

Series [27] relates to Rattus norvegicus. The series can be described thus: Hypolipidemic activity in Wistar rat assessed as reduction in plasma cholesterol level at 443 umol/kg/day administered through diet for 4 days. Type of series: functional. To be noted: 96 h. An outline of the steps: as §2
For series [28], the system named is Rattus norvegicus. In words: Hypolipidemic activity in Wistar rat assessed as reduction in plasma triglyceride level at 443 umol/kg/day administered through diet for 4 days. The series is classed as functional. To be noted: 96 h. In short, it runs like this: as §3
In series [29] the test system is Rattus norvegicus. The series can be described thus: Hypolipidemic activity in Wistar rat assessed as reduction in plasma cholesterol level at 411 umol/kg/day administered through diet for 10 days. The series is classed as functional. To be noted: 240 h. In short, it runs like this: as §4
In series [30] the test system is Rattus norvegicus. The series can be described thus: Hypolipidemic activity in Wistar rat assessed as reduction in plasma triglyceride level at 411 umol/kg/day administered through diet for 10 days. The series is classed as functional. The conditions noted are these: 240 h.
Series [31] relates to Rattus norvegicus. The series can be described thus: Hypolipidemic activity in Wistar rat assessed as reduction in plasma cholesterol level at 456 umol/kg/day administered through diet for 10 days. To be noted: 240 h. The series is classed as functional. In short, it runs like this: as §2
Series [32] has as its system Rattus norvegicus. The series can be described thus: Hypolipidemic activity in Wistar rat assessed as reduction in plasma triglyceride level at 456 umol/kg/day administered through diet for 10 days. The series is classed as functional. The conditions noted are these: 240 h.

Results on twelve compounds are retold here after ChEMBL document CHEMBL3272012, “5-(Tetradecyloxy)-2-furancarboxylic acid and related hypolipidemic fatty acid-like alkyloxyarylcarboxylic acids” (J Med Chem, 1977).

One may read the inhibition in vivo as the relative decrease from the control value, in per cent.

Molecules are shown by their SMILES.

As for `CCCCCCCCCCCCCCCCOc1cccc(C(=O)OC)c1`, the Activity was 0% in the series on Rattus norvegicus [1] and 3% in the series on Rattus norvegicus [6]. The inhibition in vivo at 430 µmol/kg with Rattus norvegicus [2] and with Rattus norvegicus [4] was 0% throughout. Besides, the inhibition in vivo at 401 µmol/kg with Rattus norvegicus [3] and in the series with Rattus norvegicus [5] was 0% throughout.

In the case of `CCCCCCCCCCCCCCOc1ccc(C(=O)CC(N)=O)cc1`, the inhibition in vivo at 439 µmol/kg in the series with Rattus norvegicus [7] was 3%; in the series on Rattus norvegicus [8], 4%. The compound further yielded an Activity with Rattus norvegicus [9] of 8%.

Compound `CCCCCCCCCCCCCCOc1ccc(C(=O)OCC)cc1Cl` had an Activity in the series with Rattus norvegicus [10] of 0%. The inhibition in vivo at 418 µmol/kg in the series on Rattus norvegicus [11] and in the series with Rattus norvegicus [12] was 0% throughout.

In the case of `CCCCCCc1ccc(C(=O)CC(=O)OC)cc1`, the inhibition in vivo at 606 µmol/kg in the series on Rattus norvegicus [13] is 2%; with Rattus norvegicus [14], 35%. The same compound yielded an Activity in the series with Rattus norvegicus [15] of 2%.

In the case of `CCCCCCCCCCCCCCOc1ccccc1C(=O)OC`, the inhibition in vivo at 491 µmol/kg with Rattus norvegicus [16] and with Rattus norvegicus [18] was 0% throughout. Further, the Activity in the series on Rattus norvegicus [17] was determined as 0%.

In the case of `CCCCCCCCCCCCCCCCOc1ccc(C(=O)O)cc1`, the inhibition in vivo at 419 µmol/kg in the series with Rattus norvegicus [19] came to 55%; in the series with Rattus norvegicus [21], 15%. For the same compound, the Activity in the series with Rattus norvegicus [20] came to 17%; in the series with Rattus norvegicus [22] it was 5%.

In the case of `CCCCCCCCCCCCCCOc1ccc(/C=C/C(=O)OC)cc1`, the Activity in the series with Rattus norvegicus [23] was found to be 18%; with Rattus norvegicus [6], 3%. In addition, the results for the inhibition in vivo at 430 µmol/kg in the series with Rattus norvegicus [2] and in the series on Rattus norvegicus [4] were 28% and 67%, respectively.

Turning to `CCCCCCCCCCCCCCOc1ccc(C#N)cc1`, the inhibition in vivo at 482 µmol/kg turned out to be 6% in the series on Rattus norvegicus [24] and 10% with Rattus norvegicus [25]. Moreover, the Activity with Rattus norvegicus [26] is 4%.

For the compound `CCCCCCCCCCCCCCSc1ccc(C(=O)O)o1`, the inhibition in vivo at 443 µmol/kg stood at 18% in the series with Rattus norvegicus [27] and 62% in the series on Rattus norvegicus [28].

For the compound `CCCCCCCCCCc1ccc(C(=O)CC(=O)OC)cc1`, the results for the inhibition in vivo at 411 µmol/kg in the series on Rattus norvegicus [29] and in the series with Rattus norvegicus [30] were 30% and 69%, respectively.

Turning to `CCCCCCCCCCCCCCOc1ccc(C(N)=O)o1`, the inhibition in vivo at 482 µmol/kg with Rattus norvegicus [24] came to 14%; in the series with Rattus norvegicus [25], 0%. In the series on Rattus norvegicus [26], the Activity was determined as 7%.

Take `CCCCCCCCCCCCCCCCOc1ccccc1C(=O)CC(=O)OC`: the inhibition in vivo at 456 µmol/kg was found to be 10% in the series with Rattus norvegicus [31] and 23% with Rattus norvegicus [32].
